From the EternaBench riboswitch data

Test system: MS2 coat protein
Test: apparent Kd, MS2 coat protein; higher = weaker binding; RNA-MaP array; tryptophan 2.4 mM where present
Method in brief: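 The apparent Kd comes from binding curves fitted cluster by cluster, filtered, and summarised as a median. Those curves followed SNAP-549-labelled MS2 coat protein from 0.7 or 1.5 nM, doubling to 3 µM, on Illumina sequencing-chip clusters where stalled E. coli RNA polymerase had transcribed the designs, without and then with constant ligand. The buffer was 100 mM Tris-HCl pH 7.5, 80 mM KCl, 4 mM MgCl2, BSA, DTT, yeast tRNA and Tween-20, and green signal was normalised to red-channel RNA signal and control-cluster median Fmax.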

[1] = designed as: ON switch for tryptophan, no ligand
[2] = ligand present: tryptophan, designed as: ON switch for tryptophan
[3] = designed as: OFF switch for tryptophan, no ligand
[4] = ligand present: tryptophan, designed as: OFF switch for tryptophan

Sequence | apparent Kd [1] [nM] | apparent Kd [2] [nM] | apparent Kd [3] [nM] | apparent Kd [4] [nM]
AAACAUGAGGAUCACCCAUGUCCUCCUGUCCGAGGACCGGUACGGCCGCCACUCGGUUCUCGGGAGGAUGGUCAAAGACUAUCCA | 290 | 253 |  | 
AAAGCCACUUCGGCCGCCACUACAACAUGAGGAUCACCCAUGUACCUCGUGUACGGUCCGAGGAGUAGGACCGGGAAGUGGUGGA | 132 | 52.8 |  | 
AACAUACAAUAAUAGGUGGAUAUAAGGCGGCGAGGACCGGUACGGCCGCCACUCGCGUACAUGAGGAUCACCCAUGUCUGAAACU | 23.2 | 28.1 |  | 
AAGCUUCGCAUAGGAAAACUAUGUGAAGCUCGAGGACCGGUACGGCCGCCACUCGUCCUCAACAUGAGGAUCACCCAUGUAAUAA |  |  | 22.5 | 28.2
AAUGUAUGGCACAUGAGGAUCACCCAUGUGCGAGGACCGGUACGGCCGCCACUCGGUCCUGGGAUCUUACCACUAUACAUUAAUG |  |  | 10 | 13.1
AAUGUGAAGGCGGCCGCCACUGAUAAUAGACAUGAGGAUCACCCAUGUAUAAAUCCUCAAUAAGACAGGACCGGGCCAACUACGU |  |  | 105 | 125
ACAUGAGGAUCACCCAUGUGCAUCACCCGACGAGGACCGGUACGGCCGCCACUCGGGUAUAUAUUUACAUCGGGUGAUUUUACGU | 22.8 | 21 |  | 
ACAUGAGGAUCACCCAUGUGUGUAAAUCCUCGAGGACCGGUACGGCCGCCACUCGAACGAGUGUAAGUUGAAUGUAACAUUCAAC | 85.5 | 33.7 |  | 
ACGGAGAUGUCGGCCGCCACUGAACUCAUGUUCAACAUGAGGAUCACCCAUGUACCUUAGUUUAUCAGGACCGGGACAUAUACGA |  |  | 116 | 48.1
AGAGCAUUGACGGCCGCCACUCAUGUCACAUGAGGAUCACCCAUGUGAUGGGUGAUCGCCCGGUUGAGGACCGGGUCAAUGCUCA | 43 | 28.5 |  | 
AGAUGAGUCACGGCCGCCACUCACUUCAGGUUCACCCUUGGUUAACAUGAGGAUCACCCAUGUGGGAGGACCGGGUGAUGAGCAU |  |  | 16.2 | 12.8
AGCAACAAGUCGGCCGCCACUCAUAUUACAUGAGGAUCACCCAUGUUUACAUCAAGGUCAUAAUAGAGGACCGGGACAGUUGCAU | 34.1 | 23.7 |  | 
AGCCACUCGAGUGAUCCUCACGAGUGGCUACGAGGACCGGUACGGCCGCCACUCGAAUUAACAUGAGGAUCACCCAUGUAAUAAU | 152 | 39.6 |  | 
AGCUACUCGUUCCUCAUGUACGAGUGGCAACGAGGACCGGUACGGCCGCCACUCGAAUAAACAUGAGGAUCACCCAUGUACAAAU | 54.6 | 120 |  | 
AGGUGCUGAUCGGCCGCCACUGAGAGGACGUGAACUUUAGCUGGUUACAUGAGGAUCACCCAUGUCAGGACCGGGAUUAGUUUGC |  |  | 9.26 | 17.4
AGUACAUGAGGAUCACCCAUGUGCCGGUAACGAGGACCGGUACGGCCGCCACUCGAUGUACCUCAAUUUGAUUGAGAUAAGAAAA | 41 | 17.4 |  | 
AGUAUUGGAAACAGUACUAGUGAUCCGGUCCGAGGACCGGUACGGCCGCCACUCGAUUUAAAUAAACAUGAGGAUCACCCAUGUA |  |  | 13.8 | 25.2
AUAACAUGAGGAUCACCCAUGUAUUGGUUACGAGGACCGGUACGGCCGCCACUCGUAUUAUAGUGGUAUUUUGUUUAUAUGAUAA | 12.6 | 14.1 |  | 
AUAAGCUGUACCGGAAUAUCCUCAUGUAUACGAGGACCGGUACGGCCGCCACUCGAUAACAUGAGGAUCACCCAUGUAAUAAUAA |  |  | 11.2 | 11.2
AUAUAUACAUGAGGAUCACCCAUGUUAUUACGAGGACCGGUACGGCCGCCACUCGAUAGAGUAGAAGUAAAUUUUAAUUCAUGUA | 14.5 | 13 |  | 
AUGCAGAGCACGGCCGCCACUCCAUGUAUACAUGAGGAUCACCCAUGUAAUUUGUAUUUUUUAUAGAGGACCGGGUGAAAUGCAA | 34.3 | 18.2 |  | 
CACGAAAGAUCGGCCGCCACUAUUUGAUGUGUUCUUUCACAUGAGGAUCACCCAUGUUCUUUCUUUAGGACCGGGAUUGAGCGUG |  |  | 99.4 | 49.5
CGAAUAUAGACGGCCGCCACUCUACAAACAUGAGGAUCACCCAUGUUCACAUAGAGGAAACUCAUGAGGACCGGGUCAUAGGCUU | 23.4 | 20 |  | 
CUACAUUUGUAGAAACCGGUCAACAUUAUUCGAGGACCGGUACGGCCGCCACUCGUAUAUUUUAAUACAUGAGGAUCACCCAUGU | 11.6 | 12.1 |  | 
GAGGAAACUCACAUGAGGAUCACCCAUGUACGAGGACCGGUACGGCCGCCACUCGAAACCAUGGGCGGUUGUACAUGGAAACAUG |  |  | 24.8 | 74.8
GAGUAGAAGACGGCCGCCACUAAACAUGAGGAUCACCCAUGUCGUGAUCCGUUACCUAGAGUAGAUAGGACCGGGUCAUAUAGUC |  |  | 30.4 | 30.9
